The source of these data is ChEMBL document CHEMBL1177643, “Synthesis, DNA-binding ability and anticancer activity of benzothiazole/benzoxazole-pyrrolo[2,1-c][1,4]benzodiazepine conjugates” (Bioorg Med Chem, 2010).

“And” between values parts separate entries of the source, which are not always exact repeats. Equal values may be shown once.

Data set [1] concerns HT-29. Description: Antitumor activity against human HT-29 cells xenografted in SCID mouse assessed as reduction tumor volume at 15 mg/kg, ip measured on day 21. It is filed as functional. As to conditions: route intraperitoneal. In a few lines:
(§1)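 HT29 xenografts in scid mice; dosing ip on days 1, 5 and 9 (q4d), 5 or 10 mg/kg per dose (total 15 or 30 mg/kg); vehicle control group. Tumour volume, body weight and toxicity followed for 35 days. Relative tumour volume = volume on given day / volume on day 1; T/C = mean RTV treated / mean RTV control.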

The subject of data set [2] is Mus musculus. Description: Toxicity in SCID mouse assessed as weight loss at 30 mg/kg, ip. It is filed as organism-based. Also on record: dose 30 mg/kg, route intraperitoneal. As to conditions: in vivo. In a few lines:
(§2)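 HT29 xenograft-bearing scid mice dosed ip at 5 or 10 mg/kg on days 1, 5 and 9 (q4d), totalling 15 or 30 mg/kg. Vehicle-treated control group. Body weight, survival and signs of overt toxicity were recorded over the 35-day study.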

For data set [3], the system named is A-375. Description: Cell cycle arrest in human A375 cells assessed as accumulation at sub-G0 phase at 1 uM after 24 hrs using propidium iodide staining by flow cytometry. Format: functional. In a few lines: (§3)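 A375 cells (5×10^5) grown 24 h, then exposed to compound 24 h (DMSO control). Trypsin–EDTA harvest, fixed in ice-cold 70% ethanol at 4 °C 30 min, RNase A 37 °C 30 min, propidium iodide staining. DNA content measured by flow cytometry on 20,000 events, gated as sub-G1/G0, G1, S and G2/M.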
On the technique in general: In flow cytometry, cells or beads pass a laser one at a time.

In data set [4] the test system is A-375. Description: Cell cycle arrest in human A375 cells assessed as accumulation at G0/G1 phase at 1 uM after 24 hrs using propidium iodide staining by flow cytometry. It is filed as functional. In a few lines:
as §3

Data set [5] can be described thus: Toxicity in SCID mouse. It is filed as organism-based. The settings on record: in vivo.
The subject of data set [6] is HT-29. Description: Antitumor activity against human HT-29 cells xenografted in SCID mouse assessed as reduction tumor volume at 30 mg/kg, ip measured on day 17. As to conditions: route intraperitoneal. Format: functional. In a few lines:
as §1

Data set [7] relates to A-375. Description: Cell cycle arrest in human A375 cells assessed as accumulation at G2/M phase at 1 uM after 24 hrs using propidium iodide staining by flow cytometry. Format: functional. In a few lines: as §3
Data set [8] concerns HT-29. Description: Antitumor activity against human HT-29 cells xenografted in SCID mouse assessed as reduction tumor volume at 30 mg/kg, ip measured on day 28. It is filed as functional. As to conditions: route intraperitoneal. In a few lines: as §1
For orientation: A xenograft is tissue or cells of one species grown in another, often human tumour cells in immunodeficient mice.

The subject of data set [9] is A-375. Description: Cell cycle arrest in human A375 cells assessed as accumulation at S phase at 1 uM after 24 hrs using propidium iodide staining by flow cytometry. It is filed as functional. In a few lines: as §3
In data set [10] the test system is A-375. Description: Cell cycle arrest in human A375 cells assessed as accumulation at G2/M phase at 0.5 uM after 24 hrs using propidium iodide staining by flow cytometry. It is filed as functional. In a few lines:
as §3

Data set [11] relates to HT-29. Description: Antitumor activity against human HT-29 cells xenografted in SCID mouse assessed as reduction tumor volume at 15 mg/kg, ip measured on day 14. The settings on record: route intraperitoneal. It is filed as functional. In a few lines: as §1
For data set [12], the system named is A-375. Description: Induction of apoptosis in human A375 cells at 2 uM. It is filed as functional, cell-based. In a few lines:
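A375 melanoma cells (5 × 10⁵ per 60 mm dish) grown 24 h, then exposed to 2 μM compound (final) for 24 h; DMSO-treated cells as control. Cells harvested with trypsin–EDTA, fixed in ice-cold 70% ethanol, treated with RNase A, and stained with propidium iodide. DNA content of 20,000 events read by flow cytometry; sub-G1 (G0) area taken as apoptotic.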

The subject of data set [13] is HT-29. Description: Antitumor activity against human HT-29 cells xenografted in SCID mouse assessed as reduction tumor volume at 30 mg/kg, ip measured on day 1. Format: functional. The settings on record: route intraperitoneal. In a few lines:
as §1

The test system of data set [14] is HT-29. Description: Antitumor activity against human HT-29 cells xenografted in SCID mouse assessed as reduction tumor volume at 15 mg/kg, ip measured on day 25. Format: functional. As to conditions: route intraperitoneal. In a few lines: as §1
Data set [15] concerns Mus musculus. Description: Toxicity in SCID mouse assessed as weight loss at 15 mg/kg, ip. The settings on record: in vivo. Format: organism-based. Also on record: dose 15 mg/kg, route intraperitoneal. In a few lines:
as §2

Data set [16] concerns HT-29. Description: Antitumor activity against human HT-29 cells xenografted in SCID mouse assessed as reduction tumor volume at 15 mg/kg, ip measured on day 28. It is filed as functional. The settings on record: route intraperitoneal. In a few lines: as §1
The subject of data set [17] is HT-29. Description: Antitumor activity against human HT-29 cells xenografted in SCID mouse assessed as reduction tumor volume at 15 mg/kg, ip measured on day 1. Format: functional. As to conditions: route intraperitoneal. In a few lines:
as §1

Data set [18] deals with HT-29. Description: Antitumor activity against human HT-29 cells xenografted in SCID mouse assessed as reduction tumor volume at 30 mg/kg, ip measured on day 5. As to conditions: route intraperitoneal. Format: functional. In a few lines: as §1
The test system of data set [19] is A-375. Description: Cell cycle arrest in human A375 cells assessed as accumulation at G0 phase at 1 uM after 24 hrs using propidium iodide staining by flow cytometry. Format: functional. In a few lines:
as §3

Data set [20] has as its system HT-29. Description: Antitumor activity against human HT-29 cells xenografted in SCID mouse assessed as reduction tumor volume at 15 mg/kg, ip measured on day 17. It is filed as functional. The settings on record: route intraperitoneal. In a few lines: as §1
Data set [21] deals with A-375. Description: Cell cycle arrest in human A375 cells assessed as accumulation at sub-G0 phase at 0.5 uM after 24 hrs using propidium iodide staining by flow cytometry. Format: functional. In a few lines: as §3
For data set [22], the system named is Mus musculus. Description: Toxicity in SCID mouse assessed as mortality at 15 mg/kg, ip. It is filed as organism-based. Also on record: dose 15 mg/kg, route intraperitoneal. As to conditions: in vivo. In a few lines: as §2

`COc1cc(-c2nc3ccccc3s2)ccc1OCCCCCOc1cc2c(cc1OC)C(=O)N1CCC[C@H]1C=N2`: the T/C (in general, the result in the treated group divided by that in the control group, in per cent) with HT-29 [1] was 0.65% and 0.2%; in the data set with HT-29 [6], 0.81%; with HT-29 [8] it was 0.75%; with HT-29 [11], 0.58% and 0.3%; in the data set with HT-29 [13], 1%; in the data set with HT-29 [14] it was 0.72% and 0.2%. In addition, the T/C was 0.73% and 0.18% in the data set on HT-29 [16]; 1% in the data set on HT-29 [17]; 0.85% in the data set with HT-29 [18]; 0.65% and 0.28% in the data set with HT-29 [20]. The Activity result in the data set on Mus musculus [2] is reported as “Non-toxic”; with A-375 [3] it was 2.7%; with A-375 [4], 64.26%; in the data set with A-375 [7], 20.32%; in the data set with A-375 [9], 15.42%; in the data set on A-375 [10], 15.96%. The Activity entry in the data set with A-375 [12] is “Dose-dependent effect”; in the data set on Mus musculus [15], “Non-toxic”; in the data set on A-375 [19], 2.7%; in the data set on A-375 [21] it was 2.13%; in the data set on Mus musculus [22] it was “Non-toxic”. Further, in data set [5], the MTD was under 50 mg/kg.
